Consider 21 molecules from ChEMBL document CHEMBL4184218, “Design, synthesis and biological evaluation of new carbazole derivatives as anti-cancer and anti-migratory agents” (Bioorg Med Chem, 2018).

In one data set the test system is MCF7. In words: Growth inhibition of human MCF7 cells after 24 hrs by SRB assay. It is filed as functional. Conditions: MCF7, 24 h. Summed up:
(§1)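 Sulforhodamine B growth assay in MCF-7 or MDA-MB-231 breast cancer cells after 24 h of compound treatment. GI50 is the concentration giving 50% inhibition of proliferation, with an upper test limit of 50 µM. Values are the mean of triplicate experiments.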
In general terms: The SRB assay estimates cell density from bound dye.

Data set [1] has as its system MDA-MB-231. In words: Growth inhibition of human MDA-MB-231 cells after 24 hrs by SRB assay. It is filed as functional. As to conditions: MDA-MB-231, 24 h. Summed up: as §1
The subject of data set [2] is MDA-MB-231. The data set is described as follows: Anti-migratory activity against human MDA-MB-231 cells assessed as cell migration at 10 uM after 12 hrs by scratch wound-healing assay. It is filed as functional, cell-based. The procedure, abridged:
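Scratch wound-healing assay in MDA-MB-231 cells with test compounds at 10 µM against vehicle (0.02% DMSO). Wounds were photographed at 0, 12 and 24 h. Migration was taken as the distance travelled from the scratch edge toward its centre, relative to control. Values are the average of three independent experiments.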

Data set [3] has as its system MCF-10A. The data set is described as follows: Cytotoxicity against human MCF10A cells assessed as reduction in cell viability at 30 to 50 uM after 24 hrs by CellTiter 96 aqueous one solution cell proliferation assay. Type of data set: cell-based.
Data set [4] deals with Ras-related C3 botulinum toxin substrate 1 (Homo sapiens) (UniProt P63000). In words: Inhibition of Rac1 in human MDA-MB-435 cells assessed as reduction in Rac-GTP level atv 250 nM after 24 hrs by ELISA-based pull down assay. Type of data set: cell-based. In general terms: ELISA stands for enzyme-linked immunosorbent assay.
The target is the same in data set [5]. In words: Inhibition of Rac1 in human MDA-MB-231 cells assessed as reduction in Rac-GTP level at 250 nM after 24 hrs by ELISA-based pull down assay. It is filed as cell-based.
Data set [6] has as its system MCF-10A. In words: Growth inhibition of human MCF10A cells up to 36 uM after 24 hrs by CellTiter 96 aqueous one solution cell proliferation assay. It is filed as cell-based.
Data set [7] relates to MDA-MB-231. In words: Anti-migratory activity against human MDA-MB-231 cells assessed as reduction in cell migration at 5 uM after 24 hrs by scratch wound-healing assay relative to control. The arrangement: scale not given: the % may be the effect or the level left. It is filed as functional.
Data set [8] has as its target Ras-related C3 botulinum toxin substrate 1 (Homo sapiens) (UniProt P63000). In words: Inhibition of Rac1 in human MDA-MB-435 cells assessed as reduction in phosphorylation at Thr423 residue at 2 uM after 24 hrs by Western blot analysis. Type of data set: cell-based. For orientation: Immunoblotting shows a protein as a band on a membrane.
Data set [9] in a line: Growth inhibition of human MCF10A cells at 10 uM after 24 hrs by MTT assay relative to control. It is filed as cell-based, MCF-10A. As to conditions: read-out: GI.
Data set [10] concerns the target Ras-related C3 botulinum toxin substrate 1 (Homo sapiens, UniProt P63000, G15A). In words: Inhibition of Vav2 binding to Rac1 G15A mutant in human MDA-MB-231 cells after 1 hr by pull down assay. It is filed as cell-based.

Activity calls are given as the source filed them. The calls are words filed in the database; no cut-off is given here.

The GI50 is the concentration that inhibits growth by half. For the molecule `CCn1c2ccccc2c2cc(Nc3ncccc3C(=O)NCCCn3ccnc3)ccc21`, the GI50 in the data set with MCF7 was 27 µM; in the data set on MDA-MB-231 [1], more than 50 µM.

Turning to `CCn1c2ccccc2c2cc(NC(=O)c3cccnc3NCCCN3CCOCC3)ccc21`, the GI50 was more than 50 µM with MCF7 and 19 µM in the data set on MDA-MB-231 [1].

Take `CCN(CC)CCNC(=O)c1cccnc1Nc1ccc2c(c1)c1ccccc1n2CC`: the GI50 in the data set on MCF7 amounted to 14 µM; in the data set on MDA-MB-231 [1] it was 18 µM.

Take `CCn1c2ccccc2c2cc(NC(=O)c3cccnc3N3CCOCC3)ccc21`: the GI50 in the data set on MCF7 and in the data set with MDA-MB-231 [1] was more than 50 µM throughout. Besides, the result in the data set on MDA-MB-231 [2] was Active.

For `CCn1c2ccccc2c2cc(NC(=O)c3ccccc3C(=O)NCCO)ccc21`, the GI50 with MCF7 and in the data set on MDA-MB-231 [1] was more than 50 µM each time.

As for `CCn1c2ccccc2c2cc(NC(=O)c3nccnc3C(=O)NCCCN3CCOCC3)ccc21`, the GI50 in the data set on MCF7 and with MDA-MB-231 [1] was more than 50 µM throughout.

Take `CCn1c2ccccc2c2cc(NC(=O)c3nccnc3C(=O)NCCCn3ccnc3)ccc21`: the GI50 in the data set with MCF7 and in the data set with MDA-MB-231 [1] was more than 50 µM each time.

In the case of `CCn1c2ccccc2c2cc(Nc3ncccc3C(=O)NCCN3CCN(C(=O)OC(C)(C)C)CC3)ccc21`, the GI50 in the data set with MCF7 and in the data set with MDA-MB-231 [1] was more than 50 µM each time.

As for `CCn1c2ccccc2c2cc(Nc3ncccc3C(=O)Nc3cc(OC)c(OC)c(OC)c3)ccc21`, the 50% growth inhibitory concentration (GI50) in the data set on MCF7 and in the data set on MDA-MB-231 [1] was more than 50 µM in each case.

Turning to `CCn1c2ccccc2c2cc(Nc3ncccc3NC(=O)CCN3CCCCC3)ccc21`, the GI50 in the data set on MCF7 is 15 µM; with MDA-MB-231 [1], 23 µM.

In the case of `CCn1c2ccccc2c2cc(NC(=O)c3cccnc3N3CCN(c4ccccc4)CC3)ccc21`, the concentration for 50% growth inhibition (GI50) in the data set on MCF7 and in the data set with MDA-MB-231 [1] was more than 50 µM throughout.

For `CCn1c2ccccc2c2cc(NC(=O)c3cccnc3N3CCN(C(C)=O)CC3)ccc21`, the GI50 with MCF7 and in the data set with MDA-MB-231 [1] was more than 50 µM in each case.

For `CCn1c2ccccc2c2cc(NC(=O)c3nccnc3C(=O)NCCN3CCOCC3)ccc21`, the concentration for 50% growth inhibition (GI50) with MCF7 and with MDA-MB-231 [1] was more than 50 µM each time.

Turning to `CCn1c2ccccc2c2cc(C(=O)Nc3cccnc3N3CCOCC3)ccc21`, the GI50 with MCF7 and with MDA-MB-231 [1] was more than 50 µM each time. Moreover, in the data set with MCF-10A [3], the Activity result is recorded as “Non-Toxic”. Moreover, the inhibition in data set [4] and in data set [5] was 55% each time. For the same molecule, the result in the data set with MDA-MB-231 [2] was Active. The “growth inhibition (GI)” value in the data set with MCF-10A [6] is “Non-Toxic”.

For `CCn1c2ccccc2c2cc(Nc3ncccc3NC(=O)c3cccnc3)ccc21`, the figures for the GI50 with MCF7 and in the data set on MDA-MB-231 [1] were 41 µM and 31 µM, respectively.

One may read the IC50 as the concentration that gives 50% inhibition. Regarding `CCn1c2ccccc2c2cc(Nc3ccnc(NCCCN4CCOCC4)n3)ccc21`, the results for the concentration for 50% growth inhibition (GI50) in the data set with MCF7 and in the data set with MDA-MB-231 [1] were 14 µM and 15 µM, respectively. The Activity in the data set with MDA-MB-231 [7] is given as 17%. In data set [8], the inhibition came to 60%. The inhibition at 24 h, 10 µM in data set [9] was 50%. For the same molecule, the IC50 in data set [10] was 1.1 µM.

`CCn1c2ccccc2c2cc(Nc3ncccc3C(=O)NCCCN3CCOCC3)ccc21`: the GI50 in the data set on MCF7 is 28 µM; in the data set on MDA-MB-231 [1] it was more than 50 µM.

Take `CCn1c2ccccc2c2cc(NC(=O)c3nccnc3C(=O)NCCOC)ccc21`: the 50% growth inhibitory concentration (GI50) in the data set with MCF7 and in the data set on MDA-MB-231 [1] was more than 50 µM each time.

Consider `CCn1c2ccccc2c2cc(NC(=O)c3ccccc3C(=O)NCCOC)ccc21`, for which the GI50 in the data set on MCF7 and in the data set with MDA-MB-231 [1] was more than 50 µM in each case.

As to `CCn1c2ccccc2c2cc(C(=O)Nc3cccnc3NCCCN3CCOCC3)ccc21`, the results for the GI50 in the data set on MCF7 and in the data set with MDA-MB-231 [1] were 32 µM and 39 µM, respectively.

Turning to `CCN(CC)CCCC(C)NC(=O)c1cccnc1Nc1ccc2c(c1)c1ccccc1n2CC` (configuration not stated), the values for the GI50 with MCF7 and in the data set on MDA-MB-231 [1] were 13 µM and 18 µM, respectively.
